# System: Fibroblast
# Experiment: Multiplex assay against human fibroblast
# Type: toxicity, cell-based
# Summary of the method: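 Phenotypes for tubulin, mitochondrial mass and membrane permeability are expressed as per cents of healthy-nucleus cells. Cells were stained live at seeding with Hoechst33342, BioTracker Green Microtubule Cytoskeleton Dye, MitoTracker Red and Annexin V Alexa Fluor 680, then imaged after compound addition on a CQ1 microscope at 37°C and 5% CO2. Machine-learning gating in CellPathfinder separated Hoechst high-intensity objects from normal cells, divided normal cells by nuclear state (healthy, pyknosed, fragmented) and divided pyknosed cells into mitotic or apoptotic.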
# [1] = 12 h, 1 µM, compound concentration 1 uM, replicate 1
# [2] = 12 h, 1 µM, compound concentration 1 uM, replicate 2
# [3] = 12 h, 10 µM, compound concentration 10 uM, replicate 1
# [4] = 12 h, 10 µM, compound concentration 10 uM, replicate 2
# [5] = 24 h, 1 µM, compound concentration 1 uM, replicate 1
# [6] = 24 h, 1 µM, compound concentration 1 uM, replicate 2
# [7] = 24 h, 10 µM, compound concentration 10 uM, replicate 1
# [8] = 24 h, 10 µM, compound concentration 10 uM, replicate 2
# [9] = 48 h, 1 µM, compound concentration 1 uM, replicate 1
# [10] = 48 h, 1 µM, compound concentration 1 uM, replicate 2
# [11] = 48 h, 10 µM, compound concentration 10 uM, replicate 1
# [12] = 48 h, 10 µM, compound concentration 10 uM, replicate 2
structure (smiles),measurement,setting,value
Nc1nc(CC(=O)Nc2ccc(CCNC[C@H](O)c3ccccc3)cc2)cs1 [MIRABEGRON],Population Apoptotic (%),[1],53%
same,Population Fragmented Nuclei (%),[1],19%
same,Population Healthy Nuclei (%),[1],62%
same,Population Hoechst High Intensity Objects (%),[1],5%
same,Population Membrane Permeable-Phenotype (%),[1],0%
same,Population Mitochondria Different-Phenotype (%),[1],6%
same,Population Mitotic Cells (%),[1],46%
same,Population Normal (%),[1],94%
same,Population Pyknosed Nuclei (%),[1],18%
same,Population Tubulin-Different-Phenotype (%),[1],25%
same,Total Cell Count,[1],164
same,Population Apoptotic (%),[2],31%
same,Population Fragmented Nuclei (%),[2],27%
same,Population Healthy Nuclei (%),[2],52%
same,Population Hoechst High Intensity Objects (%),[2],4%
same,Population Membrane Permeable-Phenotype (%),[2],9%
same,Population Mitochondria Different-Phenotype (%),[2],12%
same,Population Mitotic Cells (%),[2],68%
same,Population Normal (%),[2],95%
same,Population Pyknosed Nuclei (%),[2],19%
same,Population Tubulin-Different-Phenotype (%),[2],46%
same,Total Cell Count,[2],189
same,Population Apoptotic (%),[3],46%
same,Population Fragmented Nuclei (%),[3],15%
same,Population Healthy Nuclei (%),[3],75%
same,Population Hoechst High Intensity Objects (%),[3],3%
same,Population Membrane Permeable-Phenotype (%),[3],0%
same,Population Mitochondria Different-Phenotype (%),[3],4%
same,Population Mitotic Cells (%),[3],53%
same,Population Normal (%),[3],96%
same,Population Pyknosed Nuclei (%),[3],9%
same,Population Tubulin-Different-Phenotype (%),[3],19%
same,Total Cell Count,[3],171
same,Population Apoptotic (%),[4],30%
same,Population Fragmented Nuclei (%),[4],31%
same,Population Healthy Nuclei (%),[4],41%
same,Population Hoechst High Intensity Objects (%),[4],5%
same,Population Membrane Permeable-Phenotype (%),[4],1%
same,Population Mitochondria Different-Phenotype (%),[4],3%
same,Population Mitotic Cells (%),[4],69%
same,Population Normal (%),[4],94%
same,Population Pyknosed Nuclei (%),[4],27%
same,Population Tubulin-Different-Phenotype (%),[4],45%
same,Total Cell Count,[4],137
same,Population Apoptotic (%),[5],59%
same,Population Fragmented Nuclei (%),[5],17%
same,Population Healthy Nuclei (%),[5],64%
same,Population Hoechst High Intensity Objects (%),[5],5%
same,Population Membrane Permeable-Phenotype (%),[5],1%
same,Population Mitochondria Different-Phenotype (%),[5],4%
same,Population Mitotic Cells (%),[5],40%
same,Population Normal (%),[5],94%
same,Population Pyknosed Nuclei (%),[5],18%
same,Population Tubulin-Different-Phenotype (%),[5],28%
same,Total Cell Count,[5],156
same,Population Apoptotic (%),[6],58%
same,Population Fragmented Nuclei (%),[6],27%
same,Population Healthy Nuclei (%),[6],57%
same,Population Membrane Permeable-Phenotype (%),[6],9%
same,Population Mitochondria Different-Phenotype (%),[6],7%
same,Population Mitotic Cells (%),[6],41%
same,Population Pyknosed Nuclei (%),[6],14%
same,Population Tubulin-Different-Phenotype (%),[6],45%
same,Total Cell Count,[6],179
same,Population Apoptotic (%),[7],53%
same,Population Fragmented Nuclei (%),[7],15%
same,Population Healthy Nuclei (%),[7],75%
same,Population Hoechst High Intensity Objects (%),[7],2%
same,Population Membrane Permeable-Phenotype (%),[7],0%
same,Population Mitochondria Different-Phenotype (%),[7],4%
same,Population Mitotic Cells (%),[7],46%
same,Population Normal (%),[7],97%
same,Population Pyknosed Nuclei (%),[7],8%
same,Population Tubulin-Different-Phenotype (%),[7],24%
same,Total Cell Count,[7],181
same,Population Apoptotic (%),[8],55%
same,Population Fragmented Nuclei (%),[8],29%
same,Population Healthy Nuclei (%),[8],48%
same,Population Hoechst High Intensity Objects (%),[8],4%
same,Population Membrane Permeable-Phenotype (%),[8],4%
same,Population Mitochondria Different-Phenotype (%),[8],6%
same,Population Mitotic Cells (%),[8],44%
same,Population Normal (%),[8],95%
same,Population Pyknosed Nuclei (%),[8],21%
same,Population Tubulin-Different-Phenotype (%),[8],44%
same,Total Cell Count,[8],131
same,Population Apoptotic (%),[9],76%
same,Population Fragmented Nuclei (%),[9],23%
same,Population Healthy Nuclei (%),[9],60%
same,Population Hoechst High Intensity Objects (%),[9],7%
same,Population Membrane Permeable-Phenotype (%),[9],2%
same,Population Mitochondria Different-Phenotype (%),[9],6%
same,Population Mitotic Cells (%),[9],23%
same,Population Normal (%),[9],92%
same,Population Pyknosed Nuclei (%),[9],15%
same,Population Tubulin-Different-Phenotype (%),[9],28%
same,Total Cell Count,[9],176
same,Population Apoptotic (%),[10],50%
same,Population Fragmented Nuclei (%),[10],40%
same,Population Healthy Nuclei (%),[10],52%
same,Population Hoechst High Intensity Objects (%),[10],2%
same,Population Membrane Permeable-Phenotype (%),[10],4%
same,Population Mitochondria Different-Phenotype (%),[10],10%
same,Population Mitotic Cells (%),[10],50%
same,Population Normal (%),[10],97%
same,Population Pyknosed Nuclei (%),[10],7%
same,Population Tubulin-Different-Phenotype (%),[10],32%
same,Total Cell Count,[10],195
same,Population Apoptotic (%),[11],64%
same,Population Fragmented Nuclei (%),[11],18%
same,Population Healthy Nuclei (%),[11],74%
same,Population Hoechst High Intensity Objects (%),[11],4%
same,Population Membrane Permeable-Phenotype (%),[11],0%
same,Population Mitochondria Different-Phenotype (%),[11],4%
same,Population Mitotic Cells (%),[11],35%
same,Population Normal (%),[11],95%
same,Population Pyknosed Nuclei (%),[11],7%
same,Population Tubulin-Different-Phenotype (%),[11],21%
same,Total Cell Count,[11],194
same,Population Apoptotic (%),[12],75%
same,Population Fragmented Nuclei (%),[12],39%
same,Population Healthy Nuclei (%),[12],48%
same,Population Hoechst High Intensity Objects (%),[12],3%
same,Population Membrane Permeable-Phenotype (%),[12],6%
same,Population Mitochondria Different-Phenotype (%),[12],6%
same,Population Mitotic Cells (%),[12],25%
same,Population Normal (%),[12],96%
same,Population Pyknosed Nuclei (%),[12],12%
same,Population Tubulin-Different-Phenotype (%),[12],51%
same,Total Cell Count,[12],132
COc1ccc2c(c1OCc1ccccc1)C[C@@H](C(=O)O)N(C(=O)C(c1ccccc1)c1ccccc1)C2 [OLODANRIGAN],Population Apoptotic (%),[1],46%
same,Population Fragmented Nuclei (%),[1],17%
same,Population Healthy Nuclei (%),[1],63%
same,Population Hoechst High Intensity Objects (%),[1],7%
same,Population Membrane Permeable-Phenotype (%),[1],1%
same,Population Mitochondria Different-Phenotype (%),[1],2%
same,Population Mitotic Cells (%),[1],53%
same,Population Normal (%),[1],92%
same,Population Pyknosed Nuclei (%),[1],19%
same,Population Tubulin-Different-Phenotype (%),[1],29%
same,Total Cell Count,[1],157
same,Population Apoptotic (%),[2],38%
same,Population Fragmented Nuclei (%),[2],21%
same,Population Healthy Nuclei (%),[2],50%
same,Population Hoechst High Intensity Objects (%),[2],1%
same,Population Membrane Permeable-Phenotype (%),[2],9%
same,Population Mitochondria Different-Phenotype (%),[2],5%
same,Population Mitotic Cells (%),[2],61%
same,Population Normal (%),[2],98%
same,Population Pyknosed Nuclei (%),[2],27%
same,Population Tubulin-Different-Phenotype (%),[2],57%
same,Total Cell Count,[2],154
same,Population Apoptotic (%),[3],31%
same,Population Fragmented Nuclei (%),[3],11%
same,Population Healthy Nuclei (%),[3],65%
same,Population Hoechst High Intensity Objects (%),[3],0%
same,Population Membrane Permeable-Phenotype (%),[3],1%
same,Population Mitochondria Different-Phenotype (%),[3],7%
same,Population Mitotic Cells (%),[3],68%
same,Population Normal (%),[3],99%
same,Population Pyknosed Nuclei (%),[3],23%
same,Population Tubulin-Different-Phenotype (%),[3],28%
same,Total Cell Count,[3],140
same,Population Apoptotic (%),[4],34%
same,Population Fragmented Nuclei (%),[4],18%
same,Population Healthy Nuclei (%),[4],54%
same,Population Hoechst High Intensity Objects (%),[4],5%
same,Population Membrane Permeable-Phenotype (%),[4],6%
same,Population Mitotic Cells (%),[4],65%
same,Population Normal (%),[4],94%
same,Population Pyknosed Nuclei (%),[4],26%
same,Population Tubulin-Different-Phenotype (%),[4],46%
same,Total Cell Count,[4],162
same,Population Apoptotic (%),[5],65%
same,Population Fragmented Nuclei (%),[5],18%
same,Population Healthy Nuclei (%),[5],66%
same,Population Hoechst High Intensity Objects (%),[5],6%
same,Population Membrane Permeable-Phenotype (%),[5],0%
same,Population Mitochondria Different-Phenotype (%),[5],1%
same,Population Mitotic Cells (%),[5],34%
same,Population Normal (%),[5],93%
same,Population Pyknosed Nuclei (%),[5],15%
same,Population Tubulin-Different-Phenotype (%),[5],26%
same,Total Cell Count,[5],159
same,Population Apoptotic (%),[6],38%
same,Population Fragmented Nuclei (%),[6],21%
same,Population Healthy Nuclei (%),[6],53%
same,Population Hoechst High Intensity Objects (%),[6],2%
same,Population Membrane Permeable-Phenotype (%),[6],9%
same,Population Mitochondria Different-Phenotype (%),[6],7%
same,Population Mitotic Cells (%),[6],61%
same,Population Normal (%),[6],97%
same,Population Pyknosed Nuclei (%),[6],25%
same,Population Tubulin-Different-Phenotype (%),[6],46%
same,Total Cell Count,[6],146
same,Population Apoptotic (%),[7],53%
same,Population Fragmented Nuclei (%),[7],10%
same,Population Healthy Nuclei (%),[7],68%
same,Population Hoechst High Intensity Objects (%),[7],2%
same,Population Membrane Permeable-Phenotype (%),[7],1%
same,Population Mitochondria Different-Phenotype (%),[7],3%
same,Population Mitotic Cells (%),[7],46%
same,Population Normal (%),[7],97%
same,Population Pyknosed Nuclei (%),[7],21%
same,Population Tubulin-Different-Phenotype (%),[7],21%
same,Total Cell Count,[7],136
same,Population Apoptotic (%),[8],58%
same,Population Fragmented Nuclei (%),[8],17%
same,Population Healthy Nuclei (%),[8],62%
same,Population Hoechst High Intensity Objects (%),[8],3%
same,Population Membrane Permeable-Phenotype (%),[8],4%
same,Population Mitochondria Different-Phenotype (%),[8],4%
same,Population Mitotic Cells (%),[8],41%
same,Population Normal (%),[8],96%
same,Population Pyknosed Nuclei (%),[8],19%
same,Population Tubulin-Different-Phenotype (%),[8],50%
same,Total Cell Count,[8],153
same,Population Apoptotic (%),[9],42%
same,Population Fragmented Nuclei (%),[9],27%
same,Population Healthy Nuclei (%),[9],58%
same,Population Hoechst High Intensity Objects (%),[9],3%
same,Population Membrane Permeable-Phenotype (%),[9],0%
same,Population Mitochondria Different-Phenotype (%),[9],2%
same,Population Mitotic Cells (%),[9],57%
same,Population Normal (%),[9],96%
same,Population Pyknosed Nuclei (%),[9],14%
same,Population Tubulin-Different-Phenotype (%),[9],20%
same,Total Cell Count,[9],154
same,Population Apoptotic (%),[10],41%
same,Population Fragmented Nuclei (%),[10],31%
same,Population Healthy Nuclei (%),[10],52%
same,Population Hoechst High Intensity Objects (%),[10],1%
same,Population Membrane Permeable-Phenotype (%),[10],1%
same,Population Mitochondria Different-Phenotype (%),[10],4%
same,Population Mitotic Cells (%),[10],58%
same,Population Normal (%),[10],98%
same,Population Pyknosed Nuclei (%),[10],15%
same,Population Tubulin-Different-Phenotype (%),[10],40%
same,Total Cell Count,[10],156
same,Population Apoptotic (%),[11],57%
same,Population Fragmented Nuclei (%),[11],15%
same,Population Healthy Nuclei (%),[11],69%
same,Population Hoechst High Intensity Objects (%),[11],5%
same,Population Membrane Permeable-Phenotype (%),[11],1%
same,Population Mitochondria Different-Phenotype (%),[11],5%
same,Population Mitotic Cells (%),[11],42%
same,Population Normal (%),[11],94%
same,Population Pyknosed Nuclei (%),[11],15%
same,Population Tubulin-Different-Phenotype (%),[11],27%
same,Total Cell Count,[11],146
same,Population Apoptotic (%),[12],61%
same,Population Fragmented Nuclei (%),[12],29%
same,Population Healthy Nuclei (%),[12],58%
same,Population Hoechst High Intensity Objects (%),[12],7%
same,Population Membrane Permeable-Phenotype (%),[12],3%
same,Population Mitotic Cells (%),[12],38%
same,Population Normal (%),[12],92%
same,Population Pyknosed Nuclei (%),[12],12%
same,Population Tubulin-Different-Phenotype (%),[12],45%
same,Total Cell Count,[12],163

# Source: ChEMBL document CHEMBL5058577, “EUbOPEN Chemogenomics Library 2 (Multiplex)” (2022)
